Results: ChEMBL document CHEMBL4138133, “2,3-Dihydro-3β-methoxy Withaferin-A Protects Normal Cells against Stress: Molecular Evidence of Its Potent Cytoprotective Activity” (J Nat Prod, 2017)
The source made the active and inactive calls. No cut-off for these calls is given here.

Legend:
TIG-3 [1] = assay: Cytotoxicity against human TIG3 cells assessed as induction of morphological changes at 0.3 to 1.5 uM after 48 hrs by phase contrast microscopy; format: cell-based; details: tig-3, 48 h
Method in brief: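 Phase-contrast microscopy of morphology of control and treated normal human TIG-3 fibroblasts.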

[2] = target: Mitogen-activated protein kinase 3 (Homo sapiens) (UniProt P27361); assay: Induction of ERK1 phosphorylation at Thr202 residues in UV-irradiated human TIG3 cells using 50 mJ/cm2 of UV radiations followed by compound addition by immuno fluorescence staining based analysis
Chain of Mitogen-activated protein kinase 3 (Homo sapiens) (P27361 whole entry): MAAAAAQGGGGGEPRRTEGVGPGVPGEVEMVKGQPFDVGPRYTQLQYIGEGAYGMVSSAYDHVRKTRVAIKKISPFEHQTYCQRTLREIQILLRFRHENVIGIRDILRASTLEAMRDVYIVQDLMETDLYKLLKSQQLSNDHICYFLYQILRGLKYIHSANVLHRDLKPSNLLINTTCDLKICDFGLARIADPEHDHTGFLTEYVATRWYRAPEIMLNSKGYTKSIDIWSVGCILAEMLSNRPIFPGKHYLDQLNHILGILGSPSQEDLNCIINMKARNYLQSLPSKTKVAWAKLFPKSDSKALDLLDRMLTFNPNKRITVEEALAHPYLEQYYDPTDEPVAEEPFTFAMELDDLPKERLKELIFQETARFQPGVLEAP
Method in brief: (§1)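 TIG-3 fibroblasts (DMEM, 10% FBS, 37 °C) stressed with H2O2 (500 μM, 2 h) or UV (50 mJ/cm2), then recovered in compound-supplemented medium. Cells fixed in chilled absolute methanol and immunostained for the marker. Images taken by fluorescence microscopy and staining intensity quantified. Triplicate experiments.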

[3] = target: Mitogen-activated protein kinase 1 (Homo sapiens) (UniProt P28482); assay: Induction of ERK2 phosphorylation at Tyr204 residues in H2O2 treated human TIG3 cells at 0.6 uM pretreated with H2O2 for 2 hrs followed by compound addition by immunoblot analysis
Chain of Mitogen-activated protein kinase 1 (Homo sapiens) (P28482 whole entry): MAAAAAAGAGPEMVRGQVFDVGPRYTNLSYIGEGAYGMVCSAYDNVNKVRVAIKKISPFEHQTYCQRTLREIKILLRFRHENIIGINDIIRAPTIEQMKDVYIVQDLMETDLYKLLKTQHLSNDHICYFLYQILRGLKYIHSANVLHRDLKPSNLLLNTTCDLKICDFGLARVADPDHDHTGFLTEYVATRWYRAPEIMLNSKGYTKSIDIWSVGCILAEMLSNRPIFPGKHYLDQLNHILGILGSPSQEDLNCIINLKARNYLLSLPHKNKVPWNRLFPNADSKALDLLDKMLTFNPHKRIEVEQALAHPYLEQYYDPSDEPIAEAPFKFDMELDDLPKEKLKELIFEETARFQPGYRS
Method in brief: (§2)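 TIG-3 cells stressed with H2O2 (500 μM, 2 h), then recovered in medium containing 0.3 or 0.6 μM compound. Lysed in NP40 buffer; 10−20 μg protein immunoblotted for pAkt Ser473, p-p38 Thr180/Tyr182, p-p44/42 Thr202/Tyr204, β-catenin, survivin, Bcl-2 or full-length PARP-1. Triplicate experiments.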

TIG-3 [4] = assay: Cytoprotective activity against UV irradiation-induced stress in human TIG3 cells assessed as increase in cell survival irradiated with 50 mJ/cm2 of UV radiations followed by compound addition measured after 2 days by crystal violet staining based assay; format: functional
TIG-3 [5] = assay: Cytotoxicity against human TIG3 cells assessed as reduction in cell viability at 1 to 10 uM after 72 hrs; format: cell-based; details: tig-3, 72 h
Method in brief: (§3)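 Normal fibroblasts in DMEM/10% FBS at 37 °C given 0.15 to 50 μM compound for 48 or 72 h; viability determined; triplicate, mean ± SEM.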

TIG-3 [6] = assay: Decrease in Nrf2 expression level in human TIG3 cells at 0.3 to 3 uM by immunoblot analysis; format: ADME, cell-based; details: tig-3, 3 µM
Method in brief: (§4)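 TIG-3 cells treated with compound, lysed in NP40 buffer (centrifuged 20 min, 4 °C); 10−20 μg protein immunoblotted for indicated proteins; band quantitation from three independent experiments, Student's t or Mann−Whitney test.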

[7] = target: T1, MAP kinase p38 (Homo sapiens) (UniProt O15264+Q15759+Q16539+P53778); assay: Induction of p38 MAPK phosphorylation at Thr180/Tyr182 residues in H2O2 treated human TIG3 cells pretreated with H2O2 for 2 hrs followed by compound addition by immuno fluorescence staining based analysis; method in brief: as §1
TIG-3 [8] = assay: Cytoprotective activity against UV irradiation-induced stress in human TIG3 cells assessed as decrease in p53 level irradiated with 50 mJ/cm2 of UV radiations followed by compound addition by immuno fluorescence staining based assay; format: functional, cell-based
TIG-3 [9] = assay: Cytoprotective activity against H2O2-induced oxidative stress in human TIG3 cells assessed as decrease in gammaH2AX level at 0.6 uM pretreated with H2O2 for 2 hrs followed by compound addition by immuno fluorescence staining based analysis; format: functional, cell-based; method in brief: as §1
TIG-3 [10] = assay: Cytoprotective activity against H2O2-induced oxidative stress in human TIG3 cells assessed as decrease in CARF level pretreated with H2O2 for 2 hrs followed by compound addition by immuno fluorescence staining based assay; format: functional, cell-based
TIG-3 [11] = assay: Cytotoxicity against human TIG3 cells assessed as induction of senescence at 70 to 72 population doubling at 0.5 uM; format: cell-based; details: tig-3, 0.5 µM
TIG-3 [12] = assay: Cytoprotective activity against H2O2-induced oxidative stress in human TIG3 cells assessed as increase in cell survival at 3 uM pretreated with H2O2 for 2 hrs followed by compound addition measured after 72 hrs by crystal violet staining based assay; format: functional
WI-38 [13] = assay: Cytotoxicity against human WI38 cells assessed as inhibition of colony formation by crystal violet staining based assay; format: cell-based
Method in brief: (§5)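 500 cells/well seeded, cultured about 2 weeks with medium (control or compound-supplemented) renewed every fourth day; colonies fixed, stained, counted; triplicates, Student's t test.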

[14] = target: Mitogen-activated protein kinase 1 (Homo sapiens) (UniProt P28482); assay: Induction of ERK2 phosphorylation at Tyr204 residues in UV-irradiated human TIG3 cells using 50 mJ/cm2 of UV radiations followed by compound addition by immuno fluorescence staining based analysis; method in brief: as §1
WI-38 [15] = assay: Cytotoxicity against human WI38 cells assessed as reduction in cell viability at 1 to 10 uM after 72 hrs; format: cell-based; details: wi-38, 72 h; method in brief: as §3
TIG-3 [16] = assay: Cytoprotective activity against H2O2-induced oxidative stress in human TIG3 cells assessed as decrease in phosphorylated ATM level at 0.6 uM pretreated with H2O2 for 2 hrs followed by compound addition by immuno fluorescence staining based analysis; format: functional, cell-based; method in brief: as §1
TIG-3 [17] = assay: Cytoprotective activity against H2O2-induced oxidative stress in human TIG3 cells assessed as increase in Bcl2 level at 0.6 uM pretreated with H2O2 for 2 hrs followed by compound addition by immunoblot analysis; format: functional, cell-based; method in brief: as §2
[18] = target: Mitogen-activated protein kinase 3 (Homo sapiens) (UniProt P27361); assay: Induction of ERK1 phosphorylation at Thr202 residues in H2O2 treated human TIG3 cells at 0.6 uM pretreated with H2O2 for 2 hrs followed by compound addition by immunoblot analysis; method in brief: as §2
TIG-3 [19] = assay: Decrease in keap1 expression level in human TIG3 cells at 0.3 to 3 uM by immunoblot analysis; format: ADME, cell-based; details: tig-3, 3 µM; method in brief: as §4
[20] = target: Mitogen-activated protein kinase 3 (Homo sapiens) (UniProt P27361); assay: Induction of ERK1 phosphorylation at Thr202 residues in H2O2 treated human TIG3 cells pretreated with H2O2 for 2 hrs followed by compound addition by immuno fluorescence staining based analysis; method in brief: as §1
TIG-3 [21] = assay: Cytoprotective activity against doxorubicin-induced stress in human TIG3 cells assessed as increase in cell survival pretreated with doxorubicin for 24 hrs followed by compound addition measured after 2 days by crystal violet staining based assay; format: functional
[22] = target: T1, MAP kinase p38 (Homo sapiens); assay: Induction of p38 MAPK phosphorylation at Thr180/Tyr182 residues in UV-irradiated human TIG3 cells using 50 mJ/cm2 of UV radiations followed by compound addition by immuno fluorescence staining based analysis; method in brief: as §1
TIG-3 [23] = assay: Cytoprotective activity against H2O2-induced oxidative stress in human TIG3 cells assessed as decrease in 53BP1 level at 0.6 uM pretreated with H2O2 for 2 hrs followed by compound addition by immuno fluorescence staining based analysis; format: functional, cell-based; method in brief: as §1
TIG-3 [24] = assay: Induction of oxidative stress against human TIG3 cells assessed as increase in CARF mRNA levels by RT-PCR analysis; format: cell-based
Method in brief: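 Total RNA from treated TIG-3 cells; cDNA from 2 μg RNA; PCR 95 °C 10 min, 30 cycles (95 °C 45 s, 58 °C 1 min, 72 °C 45 s), 72 °C 10 min; products on 0.8% agarose, band densitometry; three independent experiments.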

TIG-3 [25] = assay: Cytotoxicity against human TIG3 cells assessed as inhibition of colony formation by crystal violet staining based assay; format: cell-based; method in brief: as §5
TIG-3 [26] = assay: Cytoprotective activity against UV irradiation-induced stress in human TIG3 cells assessed as increase in cell survival at 3 uM irradiated with 50 mJ/cm2 of UV radiations followed by compound addition measured after 72 hrs by crystal violet staining based assay; format: functional

## CO[C@H]1CC(=O)[C@]2(C)[C@H]3CC[C@]4(C)[C@@H]([C@H](C)[C@H]5CC(C)=C(CO)C(=O)O5)CC[C@H]4[C@@H]3C[C@H]3O[C@]32[C@H]1O
TIG-3 [1]
  Activity: Non-Toxic
[2]
  Activity: Active
[3]
  Activity: Active
TIG-3 [4]
  Activity: Dose-dependent effect
TIG-3 [5]
  Activity: Non-Toxic
TIG-3 [6]
  Activity: Non-Toxic
[7]
  Activity: Active
TIG-3 [8]
  Activity: Active
TIG-3 [9]
  Activity: Active
TIG-3 [10]
  Activity: Active
TIG-3 [11]
  Activity: Non-Toxic
TIG-3 [12]
  Activity: Active
WI-38 [13]
  Activity: Non-Toxic
[14]
  Activity: Active
WI-38 [15]
  Activity: Non-Toxic
TIG-3 [16]
  Activity: Active
TIG-3 [17]
  Activity: Active
[18]
  Activity: Active
TIG-3 [19]
  Activity: Non-Toxic
[20]
  Activity: Active
TIG-3 [21]
  Activity: Dose-dependent effect
[22]
  Activity: Active
TIG-3 [23]
  Activity: Active
TIG-3 [24]
  Activity: Non-Toxic
TIG-3 [25]
  Activity: Non-Toxic
TIG-3 [26]
  Activity: Active
